Assay results reported in ChEMBL document CHEMBL4190252, “Synthesis, antitumor activity and CDK1 inhibiton of new thiazole nortopsentin analogues” (Eur J Med Chem, 2017).
The source made the active and inactive calls. No cut-off for these calls is given here.

Assays:
[1] = Selectivity index, ratio of LC50 for human Caco2 cells to GI50 for human MCF7 cells; type: toxicity; conditions: Caco2 cells (LC50) and MCF7 cells (GI50), read-out: Selectivity Index
Outline: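 Caco-2 cells were differentiated to a normal intestinal-like state for 15 days after confluence, seeded at 2 x 10^4 cells/well in RPMI, and treated with 5–100 µM for 72 h. MTT was added for 2 h at 37 °C, formazan was dissolved in DMSO and read at 570 nm. LC50 came from viability-versus-concentration plots, with at least three experiments in triplicate. SI is the Caco-2 LC50 divided by the MCF-7 GI50.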

[2] = test system: Panel NCI-60 (60 carcinoma cell lines); test: Growth inhibition of human NCI60 cells at 10^-5 M incubated for 48 hrs by sulforhodamine B assay; type: functional, cell-based
OVCAR-5 = test: Growth inhibition of human OVCAR5 cells incubated for 48 hrs by sulforhodamine B assay; type: functional; conditions: OVCAR-5, 48 h
Outline: (§1)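 NCI full panel screen: five 10-fold dilutions (10^-4–10^-8 M). GI50 is the molar concentration giving 50% inhibition of net cell growth.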

SK-MEL-2 = test: Growth inhibition of human SK-MEL-2 cells incubated for 48 hrs by sulforhodamine B assay; type: functional; conditions: SK-MEL-2, 48 h
Outline: (§2)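 NCI full-panel human tumour cell screen. Cells were exposed to five 10-fold dilutions from 10^-4 to 10^-8 M. GI50 is the molar concentration giving 50% inhibition of net cell growth, and a mean graph midpoint was calculated across the panel.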

MDA-MB-231 = test: Growth inhibition of human MDA-MB-231 cells incubated for 48 hrs by sulforhodamine B assay; type: functional; conditions: MDA-MB-231, 48 h; outline: as §1
UACC-62 = test: Growth inhibition of human UACC62 cells incubated for 48 hrs by sulforhodamine B assay; type: functional; conditions: UACC-62, 48 h; outline: as §2
MDA-MB-468 = test: Growth inhibition of human MDA-MB-468 cells incubated for 48 hrs by sulforhodamine B assay; type: functional; conditions: MDA-MB-468, 48 h; outline: as §1
SK-MEL-5 = test: Growth inhibition of human SK-MEL-5 cells incubated for 48 hrs by sulforhodamine B assay; type: functional; conditions: SK-MEL-5, 48 h; outline: as §2
NCI/ADR-RES = test: Growth inhibition of human NCI/ADR-RES cells incubated for 48 hrs by sulforhodamine B assay; type: functional; outline: as §1
IGROV-1 = test: Growth inhibition of human IGROV1 cells incubated for 48 hrs by sulforhodamine B assay; type: functional; conditions: IGROV-1, 48 h; outline: as §1
SW-620 = test: Growth inhibition of human SW620 cells incubated for 48 hrs by sulforhodamine B assay; type: functional; conditions: SW-620, 48 h; outline: as §2
MDA-MB-435 = test: Growth inhibition of human MDA-MB-435 cells incubated for 48 hrs by sulforhodamine B assay; type: functional; conditions: MDA-MB-435, 48 h; outline: as §1
A498 = test: Growth inhibition of human A498 cells incubated for 48 hrs by sulforhodamine B assay; type: functional; conditions: A498, 48 h; outline: as §1
Malme-3M = test: Growth inhibition of human MALME-3M cells incubated for 48 hrs by sulforhodamine B assay; type: functional; outline: as §1
MCF7 [3] = test: Cell cycle arrest in human MCF7 cells assessed as reduction in accumulation at G0/G1 phase at GI50 concentration after 48 hrs by propidium iodide-staining based flow cytometry; type: functional
Outline: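 Cells were trypsinized, washed in cold PBS, and 1 x 10^6 cells stained with 20 µg/ml PI plus 200 µg/ml RNase for 30 min at room temperature in the dark. At least 1x 10^4 cells were analysed by flow cytometry. Mean±SD of three experiments in triplicate.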

COLO 205 = test: Growth inhibition of human COLO205 cells incubated for 48 hrs by sulforhodamine B assay; type: functional; conditions: COLO 205, 48 h; outline: as §1
CAKI-1 = test: Growth inhibition of human Caki1 cells incubated for 48 hrs by sulforhodamine B assay; type: functional; conditions: CAKI-1, 48 h; outline: as §1
MCF7 [4] = test: Induction of apoptosis in human MCF7 cells assessed as late apoptotic cells at 2 x 10^-6 M after 72 hrs by Annexin V/propidium iodide double staining-based flow cytometry (reference value: 0%); type: functional
Outline: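 MCF-7 cells were grown in RPMI with 10% FBS, 2 mM L-glutamine and antibiotics at 37 °C in 5% CO2. They were seeded at 2.0 x 10^5 cells/cm2 in triplicate, left to adhere overnight, then treated for 72 h; DMSO 0.1% served as vehicle. Trypsinised cells at 2.0 x 10^5/mL were stained with annexin V-FITC and PI for 15 min at room temperature in the dark. At least 1.0 x 10^4 cells were gated into viable, early apoptotic, late apoptotic and necrotic quadrants.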

K562 = test: Growth inhibition of human K562 cells incubated for 48 hrs by sulforhodamine B assay; type: functional; conditions: K562, 48 h; outline: as §1
UACC-257 = test: Growth inhibition of human UACC257 cells incubated for 48 hrs by sulforhodamine B assay; type: functional; conditions: UACC-257, 48 h; outline: as §2
NCI-H322M = test: Growth inhibition of human NCI-H322M cells incubated for 48 hrs by sulforhodamine B assay; type: functional; outline: as §1
RXF 393 = test: Growth inhibition of human RXF393 cells incubated for 48 hrs by sulforhodamine B assay; type: functional; conditions: RXF 393, 48 h; outline: as §1
U-251 = test: Growth inhibition of human U251 cells incubated for 48 hrs by sulforhodamine B assay; type: functional; conditions: U-251, 48 h; outline: as §2
SNB-75 = test: Growth inhibition of human SNB75 cells incubated for 48 hrs by sulforhodamine B assay; type: functional; conditions: SNB-75, 48 h; outline: as §2
HOP-92 = test: Growth inhibition of human HOP92 cells incubated for 48 hrs by sulforhodamine B assay; type: functional; conditions: HOP-92, 48 h; outline: as §1
LOX IMVI = test: Growth inhibition of human LOXIMVI cells incubated for 48 hrs by sulforhodamine B assay; type: functional; outline: as §1
HCT-15 = test: Growth inhibition of human HCT15 cells incubated for 48 hrs by sulforhodamine B assay; type: functional; conditions: HCT-15, 48 h; outline: as §1
BT-549 = test: Growth inhibition of human BT549 cells incubated for 48 hrs by sulforhodamine B assay; type: functional; conditions: BT-549, 48 h; outline: as §1
HCT-116 = test: Growth inhibition of human HCT116 cells incubated for 48 hrs by sulforhodamine B assay; type: functional; conditions: HCT-116, 48 h; outline: as §1
SF-268 = test: Growth inhibition of human SF268 cells incubated for 48 hrs by sulforhodamine B assay; type: functional; conditions: SF-268, 48 h; outline: as §1
UO-31 = test: Growth inhibition of human UO31 cells incubated for 48 hrs by sulforhodamine B assay; type: functional; conditions: UO-31, 48 h; outline: as §2
SF-295 = test: Growth inhibition of human SF295 cells incubated for 48 hrs by sulforhodamine B assay; type: functional; conditions: SF-295, 48 h; outline: as §1
SK-MEL-28 = test: Growth inhibition of human SK-MEL-28 cells incubated for 48 hrs by sulforhodamine B assay; type: functional; conditions: SK-MEL-28, 48 h; outline: as §2
SR = test: Growth inhibition of human SR cells incubated for 48 hrs by sulforhodamine B assay; type: functional; outline: as §2
786-0 = test: Growth inhibition of human 786-0 cells incubated for 48 hrs by sulforhodamine B assay; type: functional; conditions: 786-0, 48 h; outline: as §1

Row | Compound | growth inhibition (GI) [2] | GI50 (OVCAR-5) [µM] | GI50 (SK-MEL-2) [µM] | GI50 (MDA-MB-231) [µM] | GI50 (UACC-62) [µM] | GI50 (MDA-MB-468) [µM] | GI50 (SK-MEL-5) [µM] | GI50 (NCI/ADR-RES) [µM] | GI50 (IGROV-1) [µM] | GI50 (SW-620) [µM] | GI50 (MDA-MB-435) [µM] | GI50 (A498) [µM] | GI50 (Malme-3M) [µM] | GI50 (COLO 205) [µM] | GI50 (CAKI-1) [µM] | GI50 (K562) [µM] | GI50 (NCI-H322M) [µM] | GI50 (RXF 393) [µM] | GI50 (U-251) [µM] | GI50 (SNB-75) [µM] | further results
1 | COCCn1cc(-c2csc(-c3c[nH]c4ccccc34)n2)c2cccnc21 | Active | 28.2 | 7.38 | 5.05 | 4.58 | 0.97 | 3.22 | 1.76 | 2.53 | 3.52 | 0.86 | 3.03 | 3.58 | 2.66 | 8.36 | 2.8 | > 100 | 5.76 | 6.12 | 1.43 | selectivity ratio [1]: 41; Activity (MCF7 [3]): Active; Activity (MCF7 [4]): 0%; GI50 (UACC-257): > 100 µM; GI50 (HOP-92): 14.9 µM; GI50 (LOX IMVI): 3.96 µM; GI50 (HCT-15): 2.34 µM; GI50 (BT-549): 4.45 µM; GI50 (HCT-116): 3.63 µM; GI50 (SF-268): 6.98 µM; GI50 (UO-31): 4.15 µM; GI50 (SF-295): 3.35 µM; GI50 (SK-MEL-28): 8.19 µM; GI50 (SR): 3.02 µM; GI50 (786-0): 6.25 µM
2 | COCCn1cc(-c2csc(-c3c[nH]c4ccc(F)cc34)n2)c2cccnc21 | Active | 10.1 | 3.89 | 2.59 | 6.78 | 2.44 | 2.69 | 2.17 | 3.49 | 3.63 | 0.9 | 3.26 | 4.54 | 2.69 | 9.54 | 2.12 | > 100 | 5.91 | 5.14 | 2.97 | selectivity ratio [1]: 46; Activity (MCF7 [3]): Active; Activity (MCF7 [4]): 0%; GI50 (HOP-92): 6.29 µM; GI50 (LOX IMVI): 3.44 µM; GI50 (HCT-15): 2.35 µM; GI50 (BT-549): 4.26 µM; GI50 (HCT-116): 3.77 µM; GI50 (SF-268): 7.67 µM; GI50 (UO-31): 4.41 µM; GI50 (SF-295): 3.2 µM; GI50 (SK-MEL-28): 7.72 µM; GI50 (SR): 3.24 µM; GI50 (786-0): 5.12 µM
3 | COCCn1cc(-c2nc(-c3c[nH]c4ncccc34)cs2)c2cc(OC)ccc21 | Active | 0.61 | 3.56 | 2.02 | 5.98 | 0.03 | 5.53 | 3.07 | 0.55 | 4.5 | 6.41 | 1.87 | 12.6 | 5.03 | 4.36 | 4.79 | 1.95 | 1.18 | 4.43 | 1.1 | Activity (MCF7 [3]): Active; GI50 (UACC-257): 4.26 µM; GI50 (HOP-92): 0.99 µM; GI50 (LOX IMVI): 3.69 µM; GI50 (HCT-15): 2.15 µM; GI50 (BT-549): 2.38 µM; GI50 (HCT-116): 4.55 µM; GI50 (SF-268): 4.42 µM; GI50 (UO-31): 2.31 µM; GI50 (SF-295): 2.7 µM; GI50 (SK-MEL-28): 7.39 µM; GI50 (SR): 1.28 µM; GI50 (786-0): 3.44 µM
4 | COCCn1cc(-c2csc(-c3c[nH]c4ccc(Br)cc34)n2)c2cccnc21 | Active | 4.83 | 6.82 | 2.65 | 4.2 | 2.34 | 3.24 | 2.86 | 4.06 | 3.3 | 4.12 | 3.02 | 3.66 | 3.22 | 5.21 | 3.6 | 11.8 | 3.3 | 6.18 | 4.72 | selectivity ratio [1]: 46; Activity (MCF7 [4]): 0%; GI50 (UACC-257): 8.69 µM; GI50 (HOP-92): 4.39 µM; GI50 (LOX IMVI): 2.67 µM; GI50 (HCT-15): 3.14 µM; GI50 (BT-549): 4.8 µM; GI50 (HCT-116): 3.84 µM; GI50 (UO-31): 3.1 µM; GI50 (SF-295): 2.83 µM; GI50 (SK-MEL-28): 4.79 µM; GI50 (SR): 3.25 µM; GI50 (786-0): 4.03 µM
